Measurements from ChEMBL document CHEMBL3997782, “Methoxylated 2'-hydroxychalcones as antiparasitic hit compounds” (Eur J Med Chem, 2017).

Assays:
[1] = Lipophilicity, log P of the compound; format: physicochemical; details: octanol/water
[2] = tested on: Trypanosoma brucei; assay: Anti-parasitic activity against Trypanosoma brucei 427; format: functional
[3] = tested on: Leishmania infantum; assay: Anti-parasitic activity against Leishmania infantum amastigotes infected in human THP1 cells at 50 uM after 5 days by Giemsa staining based assay relative to control; format: functional, cell-based; details: THP-1, 120 h
In short: (§1)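 Intracellular L. infantum amastigotes in host cells, imaged by high-content automated imaging. Host cell number, infected cells and parasites per infected cell were counted. Infection Ratio = infected cells / total cells.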

[4] = Selectivity index, ratio of CC50 for human THP1 cells to EC50 for anti-parasitic activity against bloodstream form of Trypanosoma brucei brucei Lister 427; format: toxicity; details: THP-1 cells, read-out: Ratio CC50/EC50
In short: (§2)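 SI = CC50 in PMA-differentiated THP-1 macrophages (MTT) divided by the antiparasitic EC50.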

[5] = target: CYP3A4 (Homo sapiens, UniProt P08684); assay: Inhibition of human CYP3A4 expressed in baculovirus-infected insect cells at 10 uM using Luciferin-PFBE as substrate in presence of NADPH by P450-Glo luminescence assay relative to control; format: ADME; details: probe Luciferin-PFBE
CYP3A4, sequence (P08684 whole entry): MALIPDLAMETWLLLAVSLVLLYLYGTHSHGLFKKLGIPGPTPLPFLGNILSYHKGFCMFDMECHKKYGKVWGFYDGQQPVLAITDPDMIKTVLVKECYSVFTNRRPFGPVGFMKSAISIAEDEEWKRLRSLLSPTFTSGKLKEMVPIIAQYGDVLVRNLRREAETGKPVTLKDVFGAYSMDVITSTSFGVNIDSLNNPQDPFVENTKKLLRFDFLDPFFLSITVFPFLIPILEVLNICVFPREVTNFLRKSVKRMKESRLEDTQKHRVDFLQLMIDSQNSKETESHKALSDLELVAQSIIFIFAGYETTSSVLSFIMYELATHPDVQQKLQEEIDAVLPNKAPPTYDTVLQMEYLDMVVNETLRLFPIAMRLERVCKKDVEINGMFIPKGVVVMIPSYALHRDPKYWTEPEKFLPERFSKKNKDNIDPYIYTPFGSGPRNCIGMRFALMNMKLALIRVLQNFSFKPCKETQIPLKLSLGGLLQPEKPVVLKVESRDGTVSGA

[6] = target: hERG (KCNH2) (Homo sapiens, UniProt Q12809); assay: Inhibition of human ERG at 10 uM by Tracer Red dye based fluorescence polarization assay relative to control; details: probe Tracer Red dye
hERG (KCNH2), sequence (Q12809 whole entry): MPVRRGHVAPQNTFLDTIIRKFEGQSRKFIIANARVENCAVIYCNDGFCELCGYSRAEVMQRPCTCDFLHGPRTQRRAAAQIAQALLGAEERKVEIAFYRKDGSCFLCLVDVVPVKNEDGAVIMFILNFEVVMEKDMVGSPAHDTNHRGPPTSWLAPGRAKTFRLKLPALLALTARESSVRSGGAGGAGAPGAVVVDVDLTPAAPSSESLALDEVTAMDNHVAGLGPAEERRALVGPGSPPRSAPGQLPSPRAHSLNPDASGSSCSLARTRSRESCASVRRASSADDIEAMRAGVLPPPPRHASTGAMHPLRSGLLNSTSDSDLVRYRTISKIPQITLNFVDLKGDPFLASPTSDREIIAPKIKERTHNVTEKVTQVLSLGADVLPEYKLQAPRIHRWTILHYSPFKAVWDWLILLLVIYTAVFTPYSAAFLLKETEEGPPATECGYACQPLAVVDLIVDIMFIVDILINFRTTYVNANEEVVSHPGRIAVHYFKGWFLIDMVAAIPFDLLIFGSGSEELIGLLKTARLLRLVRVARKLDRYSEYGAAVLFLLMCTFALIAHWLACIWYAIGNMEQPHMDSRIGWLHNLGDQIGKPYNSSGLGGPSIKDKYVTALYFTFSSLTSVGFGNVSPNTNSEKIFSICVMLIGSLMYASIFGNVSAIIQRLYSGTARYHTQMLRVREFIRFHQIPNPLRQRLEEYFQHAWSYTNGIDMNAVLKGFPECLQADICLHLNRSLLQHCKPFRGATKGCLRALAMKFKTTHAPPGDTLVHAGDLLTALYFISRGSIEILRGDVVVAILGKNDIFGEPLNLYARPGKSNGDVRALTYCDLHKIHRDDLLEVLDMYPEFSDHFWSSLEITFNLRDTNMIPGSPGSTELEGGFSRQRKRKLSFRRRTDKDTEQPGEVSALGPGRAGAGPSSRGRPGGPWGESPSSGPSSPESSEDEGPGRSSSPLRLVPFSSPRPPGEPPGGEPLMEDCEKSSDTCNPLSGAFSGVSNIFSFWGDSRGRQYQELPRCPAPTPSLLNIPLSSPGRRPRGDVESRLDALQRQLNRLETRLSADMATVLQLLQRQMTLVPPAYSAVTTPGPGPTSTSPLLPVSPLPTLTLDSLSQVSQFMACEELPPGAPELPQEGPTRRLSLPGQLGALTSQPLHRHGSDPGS

[7] = Selectivity index, ratio of CC50 for human THP1 cells to EC50 for anti-parasitic activity against Leishmania infantum amastigotes infected in human THP1 cells; format: toxicity, cell-based; details: THP-1 cells, read-out: Ratio CC50/EC50; in short: as §2
[8] = Cytotoxicity against human THP1 cells by MTT assay; format: cell-based; details: THP-1 cells
In short: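 THP-1 cells differentiated to macrophages with PMA, viability read by colorimetric MTT. CC50 and NOAEL are the arithmetic mean of at least two independent determinations, each run in triplicate.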

[9] = target: CYP2C9 (Homo sapiens, UniProt P11712); assay: Inhibition of human CYP2C9 expressed in baculovirus-infected insect cells at 10 uM using Luciferin-H as substrate in presence of NADPH by P450-Glo luminescence assay relative to control; details: probe Luciferin-H
CYP2C9, sequence (P11712 whole entry): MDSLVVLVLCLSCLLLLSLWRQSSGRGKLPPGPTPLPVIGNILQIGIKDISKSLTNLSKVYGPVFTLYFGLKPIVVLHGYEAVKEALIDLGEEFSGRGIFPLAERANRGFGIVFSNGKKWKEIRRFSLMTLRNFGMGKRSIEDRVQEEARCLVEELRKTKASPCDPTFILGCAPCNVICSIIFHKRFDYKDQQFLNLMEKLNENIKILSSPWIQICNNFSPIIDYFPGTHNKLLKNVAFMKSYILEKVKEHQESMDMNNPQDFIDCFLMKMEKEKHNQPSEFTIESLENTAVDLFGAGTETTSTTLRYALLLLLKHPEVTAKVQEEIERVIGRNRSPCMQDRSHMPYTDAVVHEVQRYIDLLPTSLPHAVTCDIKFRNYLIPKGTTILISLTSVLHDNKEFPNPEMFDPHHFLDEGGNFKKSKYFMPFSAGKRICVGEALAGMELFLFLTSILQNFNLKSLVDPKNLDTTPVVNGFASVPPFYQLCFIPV

[10] = target: T1, CYP1A2 (Homo sapiens, UniProt P05177); assay: Inhibition of human CYP1A2 expressed in baculovirus-infected insect cells at 10 uM using Luciferin-1A2 as substrate in presence of NADPH by P450-Glo luminescence assay relative to control; format: ADME; details: probe Luciferin-1A2
T1 sequence (P05177 whole entry): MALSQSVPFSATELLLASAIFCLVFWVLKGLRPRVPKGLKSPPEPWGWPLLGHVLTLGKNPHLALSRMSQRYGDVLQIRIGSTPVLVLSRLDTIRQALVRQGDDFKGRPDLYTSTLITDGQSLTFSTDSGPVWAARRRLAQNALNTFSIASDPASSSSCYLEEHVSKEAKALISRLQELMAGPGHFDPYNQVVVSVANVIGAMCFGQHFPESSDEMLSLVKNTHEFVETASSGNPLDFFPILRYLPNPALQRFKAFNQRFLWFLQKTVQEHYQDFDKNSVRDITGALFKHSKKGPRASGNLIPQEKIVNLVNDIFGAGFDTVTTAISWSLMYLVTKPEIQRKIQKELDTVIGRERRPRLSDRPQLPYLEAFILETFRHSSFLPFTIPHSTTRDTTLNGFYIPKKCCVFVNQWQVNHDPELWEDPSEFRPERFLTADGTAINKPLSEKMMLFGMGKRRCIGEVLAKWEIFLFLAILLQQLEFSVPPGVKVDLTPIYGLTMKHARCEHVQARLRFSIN
In short: (§3)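 CYP enzymes as microsomal preparations from baculovirus-infected insect cells, run on the P450-Glo luminogenic substrate platform. A fall in light output indicates inhibition.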

[11] = tested on: 786-0; assay: Mitochondrial toxicity in human 786-O cells at 10 uM by mitotracker red chloromethyl-Xrosamine staining based-uptake method relative to control; format: cell-based; details: 786-0, 10 µM
In short: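 786-O renal carcinoma cells kept in RPMI-1640 with 2 mM glutamine, 10% v/v FCS, streptomycin 100 µg/ml and penicillin G 100 U/ml. Mitochondrial toxicity monitored by MitoTracker Red CMXRos uptake with high-content imaging.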

[12] = tested on: Trypanosoma brucei brucei; assay: Anti-parasitic activity against bloodstream form of Trypanosoma brucei brucei Lister 427 at 10 uM after 72 hrs by resazurin-based assay relative to control; format: functional; details: Lister 427, 72 h
In short: (§4)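 Bloodstream-form T. brucei, modified resazurin-based viability assay. EC50 is the arithmetic mean of at least two independent determinations, each run in triplicate.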

[13] = tested on: Trypanosoma cruzi; assay: Anti-parasitic activity against Trypanosoma cruzi Y promastigotes infected in HG39 cells at 10 uM by qPCR analysis relative to control; format: functional, cell-based; details: in the assay text read “trypomastigotes” for “promastigotes”
In short: (§5)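 Confluent HG39 cells (3 x 10^6 per well) infected at a 1:1 ratio with blood-derived T. cruzi Y strain trypomastigotes. Growth inhibition was read as parasite gDNA by TaqMan probe-based quantitative real-time PCR.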

[14] = tested on: Trypanosoma brucei brucei; assay: Anti-parasitic activity against bloodstream form of Trypanosoma brucei brucei Lister 427 after 72 hrs by resazurin-based assay; format: functional; details: Lister 427, 72 h; in short: as §4
[15] = Cytotoxicity against human […] cells assessed as cell growth at 10 uM by Cell titer-Glo assay relative to control; format: cell-based; details: WI-38 cells, read-out: Activity
In short: (§6)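 A549 and WI-38 cells grown in DMEM with 10% v/v FCS, streptomycin 100 µg/ml and penicillin G 100 U/ml. Cell number read as cellular ATP by CellTiter-Glo luminescence. Growth 60–100% scored non-cytotoxic, 0–60% cytostatic, below 0 cytotoxic.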

[16] = target: CYP2C19 (Homo sapiens, UniProt P33261); assay: Inhibition of human CYP2C19 expressed in baculovirus-infected insect cells at 10 uM using Luciferin-H EGE as substrate in presence of NADPH by P450-Glo luminescence assay relative to control; format: ADME; details: probe Luciferin-H EGE; in short: as §3
CYP2C19, sequence (P33261 whole entry): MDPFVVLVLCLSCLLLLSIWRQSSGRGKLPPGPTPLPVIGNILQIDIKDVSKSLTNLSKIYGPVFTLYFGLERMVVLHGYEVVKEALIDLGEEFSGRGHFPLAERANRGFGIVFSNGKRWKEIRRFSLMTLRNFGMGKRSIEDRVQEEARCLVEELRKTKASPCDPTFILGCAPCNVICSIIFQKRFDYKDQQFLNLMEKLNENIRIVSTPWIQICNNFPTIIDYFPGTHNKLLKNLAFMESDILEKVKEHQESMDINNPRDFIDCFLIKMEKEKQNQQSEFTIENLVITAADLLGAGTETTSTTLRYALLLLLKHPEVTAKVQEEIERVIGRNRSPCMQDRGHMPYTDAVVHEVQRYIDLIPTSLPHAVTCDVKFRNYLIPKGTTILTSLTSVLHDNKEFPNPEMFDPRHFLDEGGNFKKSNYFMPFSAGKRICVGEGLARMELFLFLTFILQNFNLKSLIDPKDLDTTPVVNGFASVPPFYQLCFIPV

[17] = target: Aurora kinase B (Homo sapiens, UniProt Q96GD4); assay: Inhibition of N-terminal-GST-tagged recombinant full length human Aurora B expressed in baculovirus infected Sf9 cells at 10 uM using native Swine Myelin Basic Protein as substrate measured after 60 mins by ADP-Glo assay relative to control; details: probe native Swine Myelin Basic Protein
Aurora kinase B, sequence (Q96GD4 whole entry): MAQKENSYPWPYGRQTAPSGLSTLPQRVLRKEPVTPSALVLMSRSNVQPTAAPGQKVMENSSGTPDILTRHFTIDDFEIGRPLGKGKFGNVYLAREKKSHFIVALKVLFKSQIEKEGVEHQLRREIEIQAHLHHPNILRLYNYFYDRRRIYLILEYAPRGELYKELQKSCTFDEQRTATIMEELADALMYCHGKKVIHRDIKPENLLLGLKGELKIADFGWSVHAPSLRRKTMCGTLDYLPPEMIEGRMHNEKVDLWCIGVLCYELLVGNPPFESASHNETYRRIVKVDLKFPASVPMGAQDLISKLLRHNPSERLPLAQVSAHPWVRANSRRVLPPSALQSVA
In short: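 Aurora B kinase activity measured by ADP-Glo, which detects ADP formed through a coupled luciferase luminescence read-out.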

[18] = tested on: Leishmania infantum; assay: Anti-parasitic activity against Leishmania infantum amastigotes infected in human THP1 cells after 5 days by Giemsa staining based assay; format: functional, cell-based; details: THP-1, 120 h; in short: as §1
[19] = target: CYP2D6 (Homo sapiens, UniProt P10635); assay: Inhibition of human CYP2D6 expressed in baculovirus-infected insect cells at 10 uM using Luciferin-ME EGE as substrate in presence of NADPH by P450-Glo luminescence assay relative to control; format: ADME; details: probe Luciferin-ME EGE; in short: as §3
CYP2D6, sequence (P10635 whole entry): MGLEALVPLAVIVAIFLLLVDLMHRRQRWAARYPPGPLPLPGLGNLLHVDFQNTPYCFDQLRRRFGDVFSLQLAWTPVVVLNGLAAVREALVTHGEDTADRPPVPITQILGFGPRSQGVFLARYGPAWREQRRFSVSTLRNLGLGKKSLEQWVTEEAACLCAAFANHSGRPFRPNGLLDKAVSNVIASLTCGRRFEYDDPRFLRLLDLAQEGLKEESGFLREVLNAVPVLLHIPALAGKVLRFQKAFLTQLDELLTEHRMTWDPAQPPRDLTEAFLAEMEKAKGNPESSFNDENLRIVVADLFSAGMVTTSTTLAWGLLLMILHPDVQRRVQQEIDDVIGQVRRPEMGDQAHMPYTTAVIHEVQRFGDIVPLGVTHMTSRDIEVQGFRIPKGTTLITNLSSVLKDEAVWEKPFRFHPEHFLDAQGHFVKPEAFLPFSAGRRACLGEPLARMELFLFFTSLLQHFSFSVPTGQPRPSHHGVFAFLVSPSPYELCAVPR

[20] = Cytotoxicity against human A549 cells assessed as cell growth at 10 uM by Cell titer-Glo assay relative to control; format: cell-based; details: read-out: Activity; in short: as §6
[21] = target: Cytochrome P450 2D6 (Homo sapiens, UniProt P10635); assay: Inhibition of human CYP2D6 expressed in baculovirus-infected insect cells using Luciferin-ME EGE as substrate in presence of NADPH by P450-Glo luminescence assay; format: ADME; in short: as §3
Cytochrome P450 2D6, sequence (P10635 whole entry): as above

[22] = target: Cytochrome P450 2C19 (Homo sapiens, UniProt P33261); assay: Inhibition of human CYP2C19 expressed in baculovirus-infected insect cells using Luciferin-H EGE as substrate in presence of NADPH by P450-Glo luminescence assay; format: ADME; in short: as §3
Cytochrome P450 2C19, sequence (P33261 whole entry): as the sequence (P33261 whole entry) above

[23] = target: T2, Cytochrome P450 1A2 (Homo sapiens, UniProt P05177); assay: Inhibition of human CYP1A2 expressed in baculovirus-infected insect cells using Luciferin-1A2 as substrate in presence of NADPH by P450-Glo luminescence assay; format: ADME; in short: as §3
T2 sequence (P05177 whole entry): T1 sequence (P05177 whole entry)

[24] = Cytotoxicity against human A549 cells assessed as cell growth by Cell titer-Glo assay; format: cell-based; in short: as §6
[25] = tested on: Trypanosoma cruzi; assay: Anti-parasitic activity against Trypanosoma cruzi Y promastigotes infected in HG39 cells by qPCR analysis; format: functional, cell-based; details: in the assay text read “trypomastigotes” for “promastigotes”; in short: as §5

Compound	logP [1]	inhibition at 50 µM [3] [%]	selectivity ratio [4]	inhibition at 10 µM [5] [%]	inhibition at 10 µM [6] [%]	selectivity ratio [7]	CC50 [8] [µM]	inhibition at 10 µM [9] [%]	inhibition at 10 µM [10] [%]	Activity [11] [%]	inhibition at 10 µM [12] [%]	inhibition at 10 µM [13] [%]	EC50 [14] [µM]	viability at 10 µM [15] [%]	inhibition at 10 µM [16] [%]	inhibition at 1 h, 10 µM [17] [%]	EC50 [18] [µM]	inhibition at 10 µM [19] [%]	viability at 10 µM [20] [%]	also measured
COc1cc(O)c(C(=O)/C=C/c2ccccc2)c(OC)c1 [FLAVOKAWAIN B]	3.9																			EC50 [2]: 6.2 µM
COc1cc(O)c(C(=O)/C=C/c2cc(OC)c(OC)c(OC)c2)cc1OC	3.5	88	≥ 3	18.7	7.1	> 2	> 25	27	-3.1	10	91	0	7.4	88.5	75.7	-4.2	22.2	-24.9	115	
N=C(N)c1ccc(OCCCCCOc2ccc(C(=N)N)cc2)cc1 [PENTAMIDINE]													0.00155							IC50 [21]: 24.8 µM; IC50 [22]: > 100 µM; IC50 [23]: > 100 µM; GI50 [24]: > 100 µM
COc1ccc(O)c(C(=O)/C=C/c2cc(OC)c(OC)c(OC)c2)c1	3.47	43	≥ 6	-3.1	9.5	> 1	> 25	60.9	13.3	-6.4	100	1	4.4	73.9	84.6	-8.1	42.4	88.3	108	
COc1ccc(C(=O)/C=C/c2cc(OC)c(OC)c(OC)c2)c(O)c1	3.49	71		-10	34.7	> 1.6	> 100	57.6	1.2	1.1		60		78.1	67.5	-23.6	30.6	65.1	127	EC50 [25]: < 10 µM
